Legend:
Cavia porcellus [1] = assay: Tested in delayed hypersensitivity skin reaction (DHSR) after subcutaneous administration, activity reported as percent inhibition of erythema/induration of lesion; 4/0; format: functional
Summary of the method: (§1)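 Male Hartley guinea pigs were sensitized with Mycobacterium tuberculosis in Freund's incomplete adjuvant, injected into each hind footpad and subcutaneously at the neck. After 3 weeks, 1.2 μg PPD was given intradermally. Compound in sesame oil was given sc, 3 animals per group, 30 min before and 5 h after PPD; screening dose 50 mg/kg.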

Mus musculus [2] = assay: Inhibition of Mouse Active Arthus reaction following 150 mg/Kg i.p.; 41-60% inhibition.; format: functional; settings: Mus musculus, ip
Mus musculus [3] = assay: The compound was evaluated for the mouse active Arthus (MAA) reaction activity for an ip dose of 150 mg/kg in mouse; 31-40%; format: functional; settings: route intraperitoneal
Summary of the method: (§2)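 CD-1 mice were sensitized ip with a 1:1 Freund's complete adjuvant emulsion containing BSA in saline, 5 weeks before challenge. Compound was suspended in 1% Na CMC in pyrogen-free saline and given as one ip or oral dose 1 h before skin challenge with BSA. Screening doses were 150 mg/kg ip and 300 mg/kg po, with some at 75 or 50 mg/kg ip. Lesions were excised 3.5 h after challenge and weighed against controls.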

Cavia porcellus [4] = assay: Tested in delayed hypersensitivity skin reaction (DHSR) after subcutaneous administration, activity reported as percent inhibition of erythema/induration of lesion; 10/8; format: functional
Mus musculus [5] = assay: The compound was evaluated for the mouse active Arthus (MAA) reaction activity for an ip screening dose of 75 mg/kg in mouse; 31-40%; format: functional; settings: route intraperitoneal; summary of the method: as §2
Mus musculus [6] = assay: Mouse active Arthus (MAA) reaction activity was determined for an ip dose of 150 mg/kg in mouse; format: functional; settings: route intraperitoneal
Cavia porcellus [7] = assay: Tested in delayed hypersensitivity skin reaction (DHSR) after subcutaneous administration, activity reported as percent inhibition of erythema/induration of lesion; 1/20; format: functional
Mus musculus [8] = assay: Mouse active Arthus (MAA) reaction activity was determined for an ip dose of 150 mg/kg in mouse; 31-40%; format: functional; settings: route intraperitoneal
Cavia porcellus [9] = assay: Tested in delayed hypersensitivity skin reaction (DHSR) after subcutaneous administration, activity reported as percent inhibition of erythema/induration of lesion; 11/66; format: functional
Mus musculus [10] = assay: Inhibition of Mouse active Arthus (MAA) reaction activity was determined for peroral dose of 150 mg/kg in mouse; 21-30%; format: functional; settings: route oral
Mus musculus [11] = species: Mus musculus; assay: Mouse active Arthus (MAA) reaction activity was determined for peroral dose of 300 mg in mouse; 21-30%; format: functional
Cavia porcellus [12] = assay: Tested in delayed hypersensitivity skin reaction (DHSR) after subcutaneous administration, activity reported as percent inhibition of erythema/induration of lesion; 5/18; format: functional; summary of the method: as §1
Mus musculus [13] = assay: Inhibition of Mouse active Arthus (MAA) reaction activity was determined for an ip dose of 150 mg/kg in mouse; 21-30%; format: functional; settings: route intraperitoneal
Cavia porcellus [14] = assay: Tested in delayed hypersensitivity skin reaction (DHSR) after subcutaneous administration, activity reported as percent inhibition of erythema/induration of lesion; 4/12; format: functional; summary of the method: as §1
[15] = Acute toxicity as LD50 value was determined in mice administered intraperitoneally; format: organism-based; settings: mouse, in vivo, ip
[16] = Acute toxicity as LD50 value was determined in mice administered orally; format: organism-based; settings: mouse, in vivo, po
Mus musculus [17] = assay: Carrageenan-induced edema was determined value for oral administration; format: functional; settings: read-out: ID50 (the source's name)
Summary of the method: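 Adult male Sprague-Dawley (CD) rats, 160–200 g. Single dose in 1% CMC given 2 h before footpad injection of 0.05 mL 1% carrageenin in pyrogen-free saline. Paws removed and weighed at 3 h, with the contralateral paw as control. ID50 is the dose giving 50% edema inhibition.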

[18] = Therapeutic ratio was determined for intraperitoneal administration; format: ADME; settings: ip; read-out: TR
[19] = Therapeutic ratio was determined for peroral administration; settings: po; read-out: TR

**Q.** For `CN1N=C2/C(=C/c3cccc(C(F)(F)F)c3)CS(=O)(=O)CC2C1c1cccc(C(F)(F)F)c1` (centres undefined), which Activity (Cavia porcellus [1]) is on record?
**A.** 4

**Q.** What about the inhibition in vivo at 150 mg/kg (Mus musculus [2]) of the same compound?
**A.** 41%

**Q.** Which inhibition in vivo at 150 mg/kg (Mus musculus [3]) does the source give for `CCCn1nc(-c2ccccc2)c2c1/C(=C/c1ccccc1)COC2` here?
**A.** 31%

**Q.** For `CCCn1nc(-c2ccc(Cl)cc2)c2c1/C(=C/c1ccc(Cl)cc1)CSC2`, which inhibition in vivo at 150 mg/kg (Mus musculus [2]) is on record?
**A.** 41%

**Q.** Which results are given for `COc1ccc(/C=C2\CS(=O)(=O)CC3C2=NN(CCCN2CCN(C)CC2)C3c2ccc(OC)cc2)cc1` (centres undefined)?
**A.** Activity (Cavia porcellus [4]): 10; inhibition in vivo at 75 mg/kg (Mus musculus [5]): 31%

**Q.** Which results are given for `C#CCN1N=C2/C(=C/c3ccccc3)CS(=O)(=O)CC2C1c1ccccc1` (centres undefined)?
**A.** Activity (Cavia porcellus [1]): 4; inhibition in vivo at 150 mg/kg (Mus musculus [6]): < 20%

**Q.** For `O=C(c1ccc(Cl)cc1)N1N=C2/C(=C/c3ccccc3)CS(=O)(=O)CC2C1c1ccccc1` (centres undefined), which Activity (Cavia porcellus [7]) is on record?
**A.** 1

**Q.** What about the inhibition in vivo at 150 mg/kg (Mus musculus [8]) of the same compound?
**A.** 31%

**Q.** For `CN1CCN(CCCN2N=C3/C(=C/c4ccccc4)CSCC3C2c2ccccc2)CC1` (centres undefined), which Activity (Cavia porcellus [9]) is on record?
**A.** 11

**Q.** And the inhibition in vivo at 150 mg/kg (Mus musculus [2])?
**A.** 41%

**Q.** And the inhibition in vivo at 150 mg/kg (Mus musculus [10])?
**A.** 21%

**Q.** What does the source list for `O=C(c1ccccc1)N1N=C2/C(=C/c3ccccc3)CS(=O)(=O)CC2C1c1ccccc1` (centres undefined)?
**A.** inhibition in vivo at 150 mg/kg (Mus musculus [6]): > 60%; Inhibition (Mus musculus [11]): 21%

**Q.** With `CCCN1N=C2/C(=C/c3ccccc3)CN(C)CC2C1c1ccccc1` (centres undefined) as the compound, how does the Activity (Cavia porcellus [12]) read?
**A.** 5

**Q.** And the inhibition in vivo at 150 mg/kg (Mus musculus [2])?
**A.** 41%

**Q.** For `CCCN1N=C2/C(=C/c3ccccc3)C[S+]([O-])CC2C1c1ccccc1` (single isomer, unassigned; isomer A), which inhibition in vivo at 150 mg/kg (Mus musculus [13]) is on record?
**A.** 21%

**Q.** With `CCCN1N=C2/C(=C/c3ccc(OC)cc3)C[S+]([O-])CC2C1c1ccc(OC)cc1` (single isomer, unassigned; isomer A) as the compound, how does the Activity (Cavia porcellus [14]) read?
**A.** 4

**Q.** What about the inhibition in vivo at 150 mg/kg (Mus musculus [2]) of the same compound?
**A.** 41%

**Q.** Which inhibition in vivo at 150 mg/kg (Mus musculus [2]) does the source give for `CCCN1N=C2/C(=C/c3ccccc3)C[S+]([O-])CC2C1c1ccccc1` (single isomer, unassigned; isomer B) here?
**A.** 41%

**Q.** Which LD50 [15] does the source give for `COc1cc2c(c(OC)c1OC)-c1ccc(OC)c(=O)cc1[C@@H](NC(C)=O)CC2` [COLCHICINE] here?
**A.** 3.5 mg/kg

**Q.** And the LD50 [16]?
**A.** 13.5 mg/kg

**Q.** And the ED50 (Mus musculus [17])?
**A.** 13.2 mg/kg

**Q.** And the selectivity ratio [18]?
**A.** 1.5

**Q.** What about the selectivity ratio [19] of the same compound?
**A.** 1

**Q.** With `COc1ccc2c(c1)c(CC(=O)O)c(C)n2C(=O)c1ccc(Cl)cc1` [INDOMETHACIN] as the compound, how does the ED50 (Mus musculus [17]) read?
**A.** 517 mg/kg

**Q.** And the selectivity ratio [19]?
**A.** 0.04

**Q.** Which ED50 (Mus musculus [17]) does the source give for `COc1ccc2cc([C@H](C)C(=O)O)ccc2c1` [NAPROXEN] here?
**A.** 411 mg/kg
